Bioassay records (PubChem BioAssay)
NPY Y2 blocker = blocks the human neuropeptide Y Y2 receptor. P49146. NPY-Y2 expressing cells, antagonist mode. inhibition, % at 2.7 µM. 140,000 compounds, 0.99% hits. AID 793; in the data active = inhibition above about 17%;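 note: 0% = vehicle with agonist challenge and 100% = reference antagonist with challenge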
NPY1 pot ag = potentiates or activates human NPY-Y1 receptor. P25929. NPY-Y1 expressing cells, potentiator/agonist activation. activation, % at 3.6 µM. 220,000 compounds, 0.37% hits; in the data active = activation above about 33%, passing the limit was not always enough;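 note: cells stimulated with NPY at EC10 then isoproterenol at EC100; 0% = low agonist plus stimulus and 100% = saturating agonist plus stimulus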
Target sequence (P25929 whole entry, looked up): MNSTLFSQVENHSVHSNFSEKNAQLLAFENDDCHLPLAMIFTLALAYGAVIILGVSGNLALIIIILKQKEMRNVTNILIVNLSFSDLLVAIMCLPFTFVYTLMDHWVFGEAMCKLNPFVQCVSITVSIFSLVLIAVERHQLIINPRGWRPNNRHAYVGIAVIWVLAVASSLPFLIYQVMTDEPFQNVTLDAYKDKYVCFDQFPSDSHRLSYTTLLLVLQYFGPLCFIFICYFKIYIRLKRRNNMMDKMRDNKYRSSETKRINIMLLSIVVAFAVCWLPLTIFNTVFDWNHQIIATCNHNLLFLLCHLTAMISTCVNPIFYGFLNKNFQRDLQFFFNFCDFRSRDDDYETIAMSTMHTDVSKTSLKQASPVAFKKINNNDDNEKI
EP2 modulator = EP2 receptor (human) modulation; EP2-expressing cells, cAMP HTRF FRET, PGE2 co-stimulation; induction, % at 25 µM; 260,000 compounds, 0.83% hits; AID 940;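 active = compounds whose cAMP rise, as percent of the full-agonist control response, exceeds 60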;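 note: rat C6 glioma line stably carrying human EP2 under a CMV promoter; the protocol text gives 20 µM as final concentration; 100% = response of wells given 1 µM PGE2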
PGE2 EP2 inh = inhibitors of human EP2 prostaglandin E2 receptor; C6 glioma cells expressing human EP2, cAMP TR-FRET; cells stimulated with saturating PGE2; inhibition, % at 25 µM; P43116; 260,000 compounds, 0.52% hits;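 active = percent inhibition above 40 after rounding to a whole number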;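 note: rat C6 glioma host cells with rolipram phosphodiesterase inhibitor present; the protocol text gives 20 µM as final concentration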
NPY Y1 blocker = NPY-Y1 (human) receptor antagonism. inhibition, % at 3.6 µM. AID 1040. HEK293-CNG Y1 cells, membrane potential fluorescence; NPY at EC95, then isoproterenol. 200,000 compounds, 1% hits. P25929;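 active = inhibition above the campaign mean inhibition of all tested compounds plus 3 SD, cut at about 20% in these data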;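 note: 0% = DMSO wells given NPY plus isoproterenol and 100% = isoproterenol alone without NPY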
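Material: HEK293 Y1/CNG channel cell line; also added: NPY (25 nM), isoproterenol (1 µM), Ro 20-1724 (25 µM); doses: one concentration, 3.6 µM, in 0.4% DMSO; schedule: compound incubation 1 h at room temperature, readout 45 min post-stimulation; technique: membrane potential fluorescence; measure: fluorescence ratio normalized to % inhibition between controls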
NPY2 pot ag = human NPY-Y2 potentiation or agonism, primary screen; P49146; cells expressing NPY-Y2, potentiator/agonist read-out; activation, % at 3.6 µM; 220,000 compounds, 0.45% hits; AID 1359; in the data active = activation above about 27%;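 note: cells stimulated with NPY near EC25 plus isoproterenol at EC100; 0% = vehicle plus submaximal agonist and 100% = vehicle plus saturating agonist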
* marks the source's active call; other numbers are inactive results; . = no result shown; ! = a repeat was not active. An excerpt weighted towards active compounds, which were near 2.8% of everything screened.

SMILES	NPY Y2 blocker	NPY1 pot ag	EP2 modulator	PGE2 EP2 inh	NPY Y1 blocker	NPY2 pot ag
COC(=O)c1cc(C(=O)c2ccccc2)n2c(=O)/c(=C\N(C)C)sc12	.	13	4	15	.	18
CC(C)S(=O)(=O)c1csc(NC(=O)Nc2cccc([N+](=O)[O-])c2)c1Cl	.	2	-36	54*	.	10
N=c1n(Cc2ccccc2)c2ccccc2n1CC(O)COc1ccccc1 (centres undefined)	43*	-29	-9	5	41*	-33
CC1CCc2c(sc(NC(=O)CSc3nnc4c(n3)[nH]c3ccccc34)c2C#N)C1 (centres undefined)	.	.	-28	8	.	.
N=c1c(C(=O)NCc2ccco2)cc2c(=O)n3ccccc3nc2n1Cc1ccc(Cl)cc1	25*	10	.	1	36*	-25
CC(=O)Oc1ccc(C(=O)Nc2ccc(S(=O)(=O)N3CCCCC3)cc2)cc1	.	.	-81	15	.	.
CCC(CC)N1CCN(C2CCCC2)CC1	.	.	-10	10	.	.
CCOc1ccccc1OCC(O)CNC (centres undefined)	0	106*	8	8	-16	94*
C=CCc1ccccc1OCC(O)CNC (centres undefined)	0	110*	-7	18	-21	101*
COc1ccc(-c2cc(C(=O)Nc3nc4ccccc4s3)c3ccccc3n2)cc1OC	27*	-160	-19	8	29*	-141
COc1ccc(CCN(Cc2cccs2)S(=O)(=O)c2ccc(S(=O)(=O)N3CCCCCC3)cc2)cc1OC	5	-25	-2	5	9	-5
COc1ccc(-c2cc(N)n(S(=O)(=O)c3c(F)c(F)c(F)c(F)c3F)n2)cc1OC	99*	-90	-54	17	87*	-27
COC(=O)c1sc(-c2cccs2)cc1NC(=O)/C=C/C(=O)O	.	-6	-110	63*	.	-14
CCCC(c1nnnn1Cc1ccco1)N1CCN(c2ccccc2F)CC1 (centres undefined)	.	.	-9	9	.	.
Cc1ccc(CN(CCCn2ccnc2)Cc2cccn2-c2cccc(F)c2)o1	.	.	62*	4	.	.
Cc1ccc(-n2c(O)c(/C=N/c3nn[nH]n3)c(=O)[nH]c2=O)cc1	.	.	5	11	.	.
COc1ccc(/C(O)=C/C(=O)C(=O)NNC(=O)C(O)(c2ccccc2)c2ccccc2)cc1	3	111*	10	10	-12	103*
COc1cc2c(cc1OC)C1Cc3ccc(OC)c(OC)c3CN1CC2 (centres undefined)	3	1	15	21	-6	6
Oc1ccc(O)cc1	.	.	-34	110*!	.	.
O=C(c1ccco1)N1c2ccccc2Sc2ccccc21	5	13	-2	44*	-7	11
COc1ccc(Cn2nnnc2C(c2ccccc2Cl)N2CCN(C3CCCC3)CC2)cc1 (centres undefined)	20*	-7	30	9	28*	-3
CCOc1ccccc1NC(=O)CSc1nc(Cc2ccccc2)nc2ccccc12	.	.	79*	10	.	.
Cc1csc(NC(=O)CSc2nc3cc4c(cc3cc2C#N)OCCO4)n1	.	.	-17	19	.	.
CC1=NN(c2ccccc2)C(=O)/C1=C/C=C/c1ccccc1	0	2	-76	8	3	10
COC(=O)CSc1nnc(-c2ccco2)n1-c1cccc(OC)c1	.	.	-4	8	.	.
SMILES	NPY Y2 blocker	NPY1 pot ag	EP2 modulator	PGE2 EP2 inh	NPY Y1 blocker	NPY2 pot ag
CCC(C)(C)C1CCc2c(sc3nc(C)n(O)c(=O)c23)C1 (centres undefined)	.	.	43	11	.	.
Cn1c(=O)c2c(nc(CN3CCc4ccccc4C3)n2CCc2ccccc2)n(C)c1=O	8	4	.	.	26*	-3
CCOC(=O)c1[nH]c2ccc(C)cc2c1NC(=O)CN1CCCCC1	5	-8	-41	11	-4	-11
CCCCCCCCn1cnc2c(N)c(C)c(C)cc21	2	3	62*	3	12	12
CC1CCN(CC[S-])CC1.O.O.[Cl][Pt]	.	.	-45	97*	.	.
COc1ccc(NC(=O)COc2ccc(S(=O)(=O)N3CCCC3)cc2)cc1OC	.	.	-64	3	.	.
Cc1ccc2nc(-c3ccccc3)c(-c3ccccc3)nc2c1	.	-14	61*	8	0	4
CCC(c1nnnn1Cc1ccc2c(c1)OCO2)N1CCN(C2CCCCC2)CC1 (centres undefined)	.	.	8	13	.	.
O=C1NC(=O)N(c2cccc(Br)c2)C(=O)/C1=C/c1cccc(O)c1	.	.	-1	9	.	.
COc1cccc(N2CCN(C(c3ccc(F)cc3)c3nnnn3C3CCCC3)CC2)c1 (centres undefined)	.	.	12	15	.	.
CCc1ccc2[nH]c(=O)c(C(c3nnnn3C(C)(C)CC)N3CCN(c4ccccc4)CC3)cc2c1 (centres undefined)	.	.	33	3	.	.
O=C1C=C(NCc2ccc(Cl)cc2Cl)C2(CCCCC2)O1	26*	-19	-17	7	26*	8
COc1ccc(C[C@@H]2C(=O)N[C@H](C)C(=O)N(C)[C@@H]3Cc4ccc(cc4)Oc4cc(ccc4O)C[C@@H](C(=O)N[C@@H](C)C(=O)N[C@H](C)C(=O)N2C)N(C)C3=O)cc1	.	.	26	41*	.	.
Nc1ccccc1N=c1ssnc1Cl	.	13	-13	8	0	-2
O=C1CC[C@]23/C=C/C(=O)NCCCCNCCCNC(=O)/C=C/c4ccc(c2c4)O[C@@H]3C1	.	.	10	10	.	.
c1ccc([P+](CC[P+](c2ccccc2)(c2ccccc2)c2ccccc2)(c2ccccc2)c2ccccc2)cc1	.	.	18	45*	.	.
CC1CC(C)CN(CCOc2ccccc2-c2ccccc2)C1 (centres undefined)	30*	-23	22	8	34*	-9
N#CC(c1ccccc1)c1ccc(C(=O)c2ccc(F)cc2)cc1 (centres undefined)	9	-51	62*	-1	8	-6
Cc1cc(NC2CCCCC2)nc(NCc2ccccc2)n1	24*	-34	10	10	23*	-16
CCOc1ccc(N(C(=O)c2cnsn2)C(C(=O)NC2CCCCC2)c2ccncc2)cc1 (centres undefined)	20*	-27	-2	6	34*	12
COCCOC(=O)c1c(C)oc2ccc(NS(=O)(=O)c3ccccc3)cc12	5	-3	-39	5	0	-13
C=CCN=C1S/C(=C/c2cccc([N+](=O)[O-])c2)C(=O)N1CC=C	.	-8	64*	9	.	-9
